Screens as filed in PubChem.
Mdm2 MdmX PPI: inhibitors of human Mdm2-MdmX association, primary screen, cell-based, luminescence, split luciferase, SaOS-2, uHTS. AID 485346, 2010. inhibition, % at 8 µM. SaOS-2 split-luciferase Mdm2/MdmX complementation. 3% of 330,000 active;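 active = inhibition of at least 50% at 8 µM in the primary screen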
Target sequence (O15151 whole entry, looked up): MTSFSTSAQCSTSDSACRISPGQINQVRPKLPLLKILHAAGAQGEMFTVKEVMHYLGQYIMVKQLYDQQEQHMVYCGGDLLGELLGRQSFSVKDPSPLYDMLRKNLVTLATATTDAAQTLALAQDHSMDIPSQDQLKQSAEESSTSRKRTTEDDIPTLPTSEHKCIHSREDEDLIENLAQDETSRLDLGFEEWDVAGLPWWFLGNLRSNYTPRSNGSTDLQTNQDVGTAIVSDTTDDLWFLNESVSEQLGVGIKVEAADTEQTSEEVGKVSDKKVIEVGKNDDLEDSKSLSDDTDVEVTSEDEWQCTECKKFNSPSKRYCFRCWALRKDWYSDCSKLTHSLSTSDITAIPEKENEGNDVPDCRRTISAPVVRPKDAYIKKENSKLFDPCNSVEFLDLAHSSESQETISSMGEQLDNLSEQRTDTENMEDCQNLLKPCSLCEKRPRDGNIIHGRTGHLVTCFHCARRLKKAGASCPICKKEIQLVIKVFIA
Target sequence (Q00987 whole entry, looked up): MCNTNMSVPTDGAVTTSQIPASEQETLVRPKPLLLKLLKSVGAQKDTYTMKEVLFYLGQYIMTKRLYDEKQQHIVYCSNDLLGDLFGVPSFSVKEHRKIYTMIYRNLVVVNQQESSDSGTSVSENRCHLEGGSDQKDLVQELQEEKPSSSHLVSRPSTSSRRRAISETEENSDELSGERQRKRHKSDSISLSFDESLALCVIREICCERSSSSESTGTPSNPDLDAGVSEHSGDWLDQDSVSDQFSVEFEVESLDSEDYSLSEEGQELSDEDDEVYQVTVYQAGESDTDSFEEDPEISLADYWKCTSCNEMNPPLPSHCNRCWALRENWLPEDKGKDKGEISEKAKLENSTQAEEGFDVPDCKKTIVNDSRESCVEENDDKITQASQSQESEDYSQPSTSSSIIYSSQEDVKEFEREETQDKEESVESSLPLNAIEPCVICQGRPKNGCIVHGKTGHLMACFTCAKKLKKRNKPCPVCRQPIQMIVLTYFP
UPR CHOP act: activators of apoptotic CHOP UPR arm, primary screen, cell-based, CHO-CHOP luciferase reporter, luminescence, uHTS | UPR activation; percent of tunicamycin response over DMSO baseline | activation, % at 10 µM | 0.34% of 330,000 active | AID 449763, 2010;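 active = at 10 µM dose, activation of 40% or more, normalized to positive control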;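 note: 100% = tunicamycin at 10 µg/mL and 0% = DMSO alone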
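Test system: CHO CHOP reporter cells. Input: 500 CHO-CHOP cells per well. Medium: F12 with 10% FBS. Technique: luciferase luminescence. Measure: percent activation relative to tunicamycin control. Dosing: 10 µM compound, 0.5% DMSO. Timing: 16-18 h cell attachment, then 6 h compound exposure, 37 °C.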
XBP1 UPR activ: activators of adaptive XBP1 UPR arm, primary screen, cell-based, CHO-XBP1 luciferase reporter, luminescence, uHTS; IRE1-XBP1 UPR activation; percent of tunicamycin response, DMSO as zero; 0.33% of 330,000 active; activation, % at 20 µM;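 active = versus positive control, 20 µM dose yields 30% or more activation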;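 note: 100% = tunicamycin at 10 µg/mL and 0% = DMSO only wells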
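Material: CHO-XBP1 cells stably carrying IRE1-XBP1-driven luciferase reporter | Medium: F12 with 10% serum | Compound dosing: 20 µM single concentration, DMSO 1% | Incubation: Overnight seeding at 37 °C, 6 h compound treatment at 37 °C | Detection: Steady-Glo luminescence read | Read-out basis: % activation of reporter signal versus tunicamycin and DMSO controls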
Beta cell apopt: inhibitors of cytokine-induced beta cell apoptosis, primary screen, luminescence; AID 435005, 2010; protection from apoptosis, % (concentration not given with the values); INS-1E cytokine-induced death, ATP luminescence, 48 h; percent of positive-control rescue, neutral wells zero; 0.8% of 300,000 active;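 active = Every replicate reaches about 75%, or at least half do and their mean reaches it too, limit read from the data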;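 note: 0% = cytokine-treated negative control wells and 100% = positive control rescue; higher means more ATP so stronger rescue from cytokine killing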
T cruzi repl: inhibitors of intracellular T. cruzi growth, primary screen, luminescence, NIH3T3 host cells; T. cruzi beta-gal in NIH3T3, 90 h; inhibition, % (test concentration not listed); 1.4% of 300,000 active; AID 1885, 2009;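 active = mean inhibition across valid replicates above about 55%, limit read from the data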;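 note: signal also drops with host cell toxicity which is not excluded here; 0% = plate median of DMSO wells and 100% = zero luminescence signal; higher percent means less beta-gal luminescence so fewer parasites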
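System: mouse NIH/3T3 fibroblasts infected with β-gal-expressing T. cruzi Tulahuen C4 / Input: NIH/3T3 cells, 5,000 per well / Buffer or medium: Low-serum DMEM with 2% FBS / Probe or stimulus: 5000 reporter trypomastigotes per well / Schedule: ≥90 h infection period, 3 h prior cell attachment / Measured by: GalScreen luminescence, 60 min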
CSC inhib: cancer stem cell viability inhibitors, primary screen, luminescence; cancer stem cell-like cells viability; inhibition, % at 7.5 µM; 1.1% of 300,000 active; AID 2717, 2010; in the data active = inhibition above about 75%; tested in HMLE shEcad cells
* marks the source's active call; other numbers are inactive results; . = no result shown. An excerpt weighted towards active compounds, which were near 5% of everything screened.

SMILES	Mdm2 MdmX PPI	UPR CHOP act	XBP1 UPR activ	Beta cell apopt	T cruzi repl	CSC inhib
c1ccc2nc(-c3nc4ccccc4[nH]3)ccc2c1	-123.1	-5.3	-10.6	42.7	-16.6	76.1*
CCC(C)(C)NC(=O)/C=C/c1cccs1	7.9	-0.8	0.8	-2.5	3.7	-9.9
CC(C)(C)c1ccc(Oc2ccc(NC(=O)c3cccs3)cn2)cc1	29.1	1.2	1.0	18.0	14.2	84.4*
C[C@H](CO)N1C[C@H](C)[C@@H](CN(C)S(=O)(=O)c2ccccc2)Oc2c(NC(=O)Nc3ccc(C(F)(F)F)cc3)cccc2C1=O	36.7	3.2	-1.6	-7.5	.	28.0
CN(CCc1ccccn1)Cc1ccc(Cl)c(Cl)c1	5.5	-2.4	0.0	2.4	61.6*	-3.8
COc1ccc(/C=C/C(=O)N2c3ccccc3Sc3ccc(C(F)(F)F)cc32)cc1	21.2	-2.8	-3.8	3.6	57.1*	15.3
COc1ccc(-n2c(O)c(/C=N/NS(=O)(=O)c3cccc([N+](=O)[O-])c3)c3ccccc3c2=O)cc1OC	-8.4	-2.3	-1.4	7.0	61.8*	-4.4
CCc1n[nH]c(=S)n1/N=C/c1cc(OC)cc([N+](=O)[O-])c1O	5.3	-1.3	-3.7	-0.4	67.8*	11.0
Cc1ccc(NC(=O)N2CCC(C(=O)NCC(C)C)CC2)cc1	-13.2	-0.2	0.2	.	-15.2	-4.2
Clc1ccc2c(N/N=C/c3cccnc3)ccnc2c1	5.1	-0.3	1.9	25.9	65.0*	-0.5
C/C(Cn1nnc([N+](=O)[O-])n1)=N\NC(=O)c1ccncc1	9.1	0.6	-0.2	-3.0	57.3*	-17.6
CN(C)C(CNc1ccc(C(F)(F)F)cn1)c1ccccc1 (centres undefined)	16.6	0.7	4.6	-15.2	26.4	-13.4
O=C(CN1C(=O)S/C(=C/C=C/c2ccccc2)C1=O)Nc1ccc(C(=O)O)cc1	-10.4	-1.1	-0.8	0.5	-5.2	-6.9
Cc1cc(C)cc(Nc2ccc([N+](=O)[O-])nc2[N+](=O)[O-])c1	-18.5	1.4	-2.6	-1.8	67.2*	-2.7
CCOC(=O)CC(=O)CSc1nc(C)cc(C)c1C#N	-7.0	-0.5	-0.2	.	4.9	-2.7
O=C1NC(=Nc2ccccc2)SC1Cc1cccc(Cl)c1Cl (centres undefined)	.	.	.	-6.8	-7.3	17.2
Cc1cc([N+](=O)[O-])ccc1-c1ccc(C2Nc3ccccc3C(=O)N2O)o1 (centres undefined)	41.5	0.8	-0.4	69.8	38.6	131.2*
O=C(c1ccc2ccccc2c1)N1CCN(S(=O)(=O)/C=C/c2ccccc2)CC1	17.7	-0.8	-3.8	-3.0	55.5*	-13.0
Cc1cc(C)c(C)c(S(=O)(=O)N2CCN(c3ccc(O)cc3)CC2)c1C	17.1	0.7	-1.8	-8.3	6.6	84.6*
COc1ccc(-c2oc3c4c(cc(OC)c3c(=O)c2CC=C(C)C)OC(C)(C)C=C4)c(OC)c1	38.7	0.2	0.5	8.6	65.3*	101.2*
O=C(Nc1ccc(S(=O)(=O)N2CCc3ccccc32)cc1)c1ccc2c(c1)OCO2	9.5	4.7	2.8	.	56.8*	10.9
O=C(Oc1cccc2cccnc12)c1cccc(N2C(=O)C3C4CCC(C4)C3C2=O)c1 (centres undefined)	9.2	2.2	0.2	79.5*	6.3	3.1
COc1ccc2cc(C(C)C(=O)N3CCC(C(N)=O)CC3)ccc2c1 (centres undefined)	15.6	3.4	2.0	-5.7	1.3	2.6
Cc1ccc(CC(=O)NCC(O)c2ccccc2)cc1 (centres undefined)	-5.7	2.5	-0.4	.	-20.1	-6.6
CCOC(=O)c1c(CSc2ccc(C)cc2)n(C)c2cc(Br)c(O)c(CN(C)C)c12	31.0	0.5	1.1	3.5	41.5	97.2*
Cc1cccc(NC(=O)CSc2ccc3nnc(-c4cccnc4)n3n2)c1	10.0	1.7	-2.6	1.9	-0.6	-3.8
